Measured values reported in ChEMBL document CHEMBL1255303, “In vitro and in vivo antifungal activities of T-2307, a novel arylamidine” (2008).
In brackets after ≈: the same amount, converted by molar mass.

Tests used:
Assay type in all cases: functional
Candida albicans [1] = test: Antifungal activity against Candida albicans clinical isolates after 48 hrs by broth microdilution method
How it was run: (§1)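 Clinical isolates from Japanese hospitals or culture collections were tested by broth microdilution in RPMI 1640-MOPS. Inoculum was 0.57 × 10^3–2.5 × 10^3 CFU/ml for yeasts and 0.4 × 10^4–3.3 × 10^4 CFU/ml for filamentous fungi. Incubation was at 35°C for about 48 h, or 72 h where footnoted. Results were summarised as MIC range, MIC50 and MIC90.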

Mucor racemosus = test: Antifungal activity against Mucor racemosus NBRC5403 after 24 hrs by broth microdilution method; conditions: NBRC5403, 24 h
Cryptococcus neoformans [2] = test: Antifungal activity against Cryptococcus neoformans ATCC 90113 after 72 hrs by broth microdilution method; conditions: ATCC 90113, 72 h
How it was run: (§2)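 CLSI M27-A2 (yeasts) / M38-A (moulds) broth microdilution in RPMI 1640 buffered to pH 7.0 with 0.165 M MOPS. Malassezia furfur got the same medium supplemented with glucose, bile salts, glycerol, glycerol monostearate and Tween 20. Final inoculum 0.65 × 10^3–2.5 × 10^3 CFU/ml for yeasts and 0.87 × 10^4–3.8 × 10^4 CFU/ml for filamentous fungi. Incubation at 35°C except M. racemosus and F. solani, which were held at 30°C.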

Candida parapsilosis [3] = test: Antifungal activity against Candida parapsilosis NBRC 10219 after 48 hrs by broth microdilution method; conditions: Lodderomyces parapsilosis, NBRC 10219, 48 h
How it was run: (§3)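 CLSI M27-A2 (yeasts) or M38-A (A. fumigatus) broth microdilution in RPMI 1640 buffered to pH 7.0 with 0.165 M MOPS. Final inocula were 0.65–2.5 × 10^3 CFU/ml for yeasts and 0.87–3.8 × 10^4 CFU/ml for filamentous fungi. Incubation was at 35°C for about 48 h (72 h for C. neoformans). MIC was the lowest concentration giving a prominent (~50%) turbidity drop versus growth control; amphotericin B required complete inhibition.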

Candida albicans [4] = test: Antifungal activity against Candida albicans ATCC 96901 after 47 hrs by broth microdilution method; conditions: ATCC 96901, 47 h
How it was run: (§4)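 Fluconazole-resistant or susceptible-dose-dependent ATCC C. albicans strains were tested by CLSI M27-A2 broth microdilution in RPMI 1640–0.165 M MOPS, pH 7.0, with a final inoculum of 1.1–1.5 × 10^3 CFU/ml at 35°C for about 47 h. MIC was the lowest concentration with a prominent (~50%) turbidity decrease relative to growth control; amphotericin B was read at complete inhibition.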

Aspergillus fumigatus [5] = test: Antifungal activity against Aspergillus fumigatus ATCC 16424 after 48 hrs by broth microdilution method; conditions: ATCC 16424, 48 h; how it was run: as §3
Candida albicans [6] = test: Antifungal activity against Candida albicans ATCC 10261 after 48 hrs by broth microdilution method; conditions: ATCC 10261, 48 h; how it was run: as §2
Cryptococcus neoformans [7] = test: Antifungal activity against Cryptococcus neoformans clinical isolates after 72 hrs by broth microdilution method; how it was run: as §1
Malassezia furfur = test: Antifungal activity against Malassezia furfur NBRC 0656 after 48 hrs by broth microdilution method; conditions: NBRC 0656, 48 h; how it was run: as §2
Candida albicans [8] = test: Antifungal activity against Candida albicans ATCC 90028 after 48 hrs by broth microdilution method; conditions: ATCC 90028, 48 h; how it was run: as §2
Pichia kudriavzevii = test: Antifungal activity against Candida krusei clinical isolates after 48 hrs by broth microdilution method
How it was run: (§5)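 Japanese hospital Candida isolates were tested by CLSI M27-A2 broth microdilution in RPMI 1640–MOPS, pH 7.0, with inocula of 0.57–2.5 × 10^3 CFU/ml at 35°C for about 48 h. Inocula came from 24-h potato dextrose agar cultures. MIC was the lowest concentration with about 50% turbidity reduction versus growth control (complete inhibition for amphotericin B). Range, MIC50 and MIC90 were reported.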

Trichophyton rubrum = test: Antifungal activity against Trichophyton rubrum NBRC 5467 after 72 hrs by broth microdilution method; conditions: NBRC 5467, 72 h; how it was run: as §2
Aspergillus terreus = test: Antifungal activity against Aspergillus terreus NBRC 33026 after 48 hrs by broth microdilution method; conditions: NBRC 33026, 48 h; how it was run: as §2
Candida albicans [9] = test: Antifungal activity against Candida albicans ATCC MYA-573 after 47 hrs by broth microdilution method; conditions: ATCC MYA-573, 47 h; how it was run: as §4
Candida albicans [10] = test: Antifungal activity against Candida albicans ATCC 24433 after 48 hrs by broth microdilution method; conditions: ATCC 24433, 48 h; how it was run: as §3
Scedosporium boydii = test: Antifungal activity against Pseudallescheria boydii NBRC 32229 after 72 hrs by broth microdilution method; conditions: NBRC 32229, 72 h; how it was run: as §2
Candida tropicalis [11] = test: Antifungal activity against Candida tropicalis clinical isolates after 48 hrs by broth microdilution method; how it was run: as §1
Candida parapsilosis [12] = test: Antifungal activity against Candida parapsilosis clinical isolates after 48 hrs by broth microdilution method; conditions: Lodderomyces parapsilosis; how it was run: as §5
Candida albicans [13] = test: Antifungal activity against Candida albicans ATCC MYA-1003 after 47 hrs by broth microdilution method; conditions: ATCC MYA-1003, 47 h; how it was run: as §4
Nakaseomyces glabratus = test: Antifungal activity against Candida glabrata ATCC 90030 after 48 hrs by broth microdilution method; conditions: ATCC 90030, 48 h; how it was run: as §2
Aspergillus fumigatus [14] = test: Antifungal activity against Aspergillus fumigatus clinical isolates after 48 hrs by broth microdilution method; how it was run: as §1
Lichtheimia corymbifera = test: Antifungal activity against Absidia corymbifera NBRC 4009 after 24 hrs by broth microdilution method; conditions: NBRC 4009, 24 h; how it was run: as §2
Candida tropicalis [15] = test: Antifungal activity against Candida tropicalis IFO 1400 after 48 hrs by broth microdilution method; conditions: IFO 1400, 48 h; how it was run: as §2
Aspergillus fumigatus [16] = test: Antifungal activity against Aspergillus fumigatus TIMM 0063 after 48 hrs by broth microdilution method; conditions: TIMM 0063, 48 h; how it was run: as §2
Aspergillus nidulans = test: Antifungal activity against Aspergillus nidulans NBRC 33017 after 48 hrs by broth microdilution method; conditions: NBRC 33017, 48 h; how it was run: as §2
Trichosporon asahii = test: Antifungal activity against Trichosporon asahii JCM 2466 after 48 hrs by broth microdilution method; conditions: JCM 2466, 48 h; how it was run: as §2
Candida dubliniensis = test: Antifungal activity against Candida dubliniensis ATCC MYA-577 after 48 hrs by broth microdilution method; conditions: ATCC MYA-577, 48 h; how it was run: as §2

N=C(N)c1ccc(OCCCC2CCN(CCCOc3ccc(C(=N)N)cc3)CC2)cc1
MIC50 (Candida albicans [1]): 0.0005 µg/mL (≈ 0.00114 µM) | MIC90 (Candida albicans [1]): 0.002 µg/mL (≈ 0.00457 µM) | MFC (Mucor racemosus): > 64 µg/mL | MIC (Mucor racemosus): 2 µg/mL (≈ 4.57 µM) | MFC (Cryptococcus neoformans [2]): 0.0625 µg/mL (≈ 0.143 µM) | MIC (Cryptococcus neoformans [2]): 0.0078 µg/mL (≈ 0.0178 µM) | MFC (Candida parapsilosis [3]): > 64 µg/mL | MIC (Candida parapsilosis [3]): 0.001 µg/mL (≈ 0.00229 µM) | MIC (Candida albicans [4]): 0.001 µg/mL (≈ 0.00229 µM) | MFC (Aspergillus fumigatus [5]): > 64 µg/mL | MIC (Aspergillus fumigatus [5]): 0.125 µg/mL (≈ 0.286 µM) | MFC (Candida albicans [6]): > 64 µg/mL | MIC (Candida albicans [6]): 0.001 µg/mL (≈ 0.00229 µM) | MIC50 (Cryptococcus neoformans [7]): 0.0156 µg/mL (≈ 0.0356 µM) | MIC90 (Cryptococcus neoformans [7]): 0.0313 µg/mL (≈ 0.0715 µM) | MFC (Malassezia furfur): 2 µg/mL (≈ 4.57 µM) | MIC (Malassezia furfur): 0.0313 µg/mL (≈ 0.0715 µM) | MFC (Candida albicans [8]): > 64 µg/mL | MIC (Candida albicans [8]): 0.001 µg/mL (≈ 0.00229 µM) | MIC50 (Pichia kudriavzevii): 0.001 µg/mL (≈ 0.00229 µM) | MIC90 (Pichia kudriavzevii): 0.002 µg/mL (≈ 0.00457 µM) | MFC (Trichophyton rubrum): > 64 µg/mL | MIC (Trichophyton rubrum): 2 µg/mL (≈ 4.57 µM) | MFC (Aspergillus terreus): 4 µg/mL (≈ 9.14 µM) | MIC (Aspergillus terreus): 0.125 µg/mL (≈ 0.286 µM) | MIC (Candida albicans [9]): 0.001 µg/mL (≈ 0.00229 µM) | MFC (Candida albicans [10]): > 64 µg/mL | MIC (Candida albicans [10]): 0.001 µg/mL (≈ 0.00229 µM) | MFC (Scedosporium boydii): > 64 µg/mL | MIC (Scedosporium boydii): 4 µg/mL (≈ 9.14 µM) | MIC50 (Candida tropicalis [11]): 0.0005 µg/mL (≈ 0.00114 µM) | MIC90 (Candida tropicalis [11]): 0.0005 µg/mL (≈ 0.00114 µM) | MIC50 (Candida parapsilosis [12]): 0.0005 µg/mL (≈ 0.00114 µM) | MIC90 (Candida parapsilosis [12]): 0.0005 µg/mL (≈ 0.00114 µM) | MIC (Candida albicans [13]): 0.001 µg/mL (≈ 0.00229 µM) | MFC (Nakaseomyces glabratus): > 64 µg/mL | MIC (Nakaseomyces glabratus): 0.0039 µg/mL (≈ 0.00891 µM) | MIC50 (Aspergillus fumigatus [14]): 1 µg/mL (≈ 2.29 µM) | MIC90 (Aspergillus fumigatus [14]): 2 µg/mL (≈ 4.57 µM) | MFC (Lichtheimia corymbifera): > 64 µg/mL | MIC (Lichtheimia corymbifera): 0.5 µg/mL (≈ 1.14 µM) | MFC (Candida tropicalis [15]): 4 µg/mL (≈ 9.14 µM) | MIC (Candida tropicalis [15]): 0.0005 µg/mL (≈ 0.00114 µM) | MFC (Aspergillus fumigatus [16]): > 64 µg/mL | MIC (Aspergillus fumigatus [16]): 1 µg/mL (≈ 2.29 µM) | MFC (Aspergillus nidulans): 0.0313 µg/mL (≈ 0.0715 µM) | MIC (Aspergillus nidulans): 0.0156 µg/mL (≈ 0.0356 µM) | MFC (Trichosporon asahii): > 64 µg/mL | MIC (Trichosporon asahii): 64 µg/mL (≈ 146 µM) | MFC (Candida dubliniensis): > 64 µg/mL | MIC (Candida dubliniensis): 0.001 µg/mL (≈ 0.00229 µM)
